Experimental data reported in paper PMC2229406 (The Journal of General Physiology, 1998).
pKd: −log10 of the molar value. Values joined by “and” are separate entries in the source; they are usually repeats but may differ in a detail not shown here. Equal values may be shown once. Read-outs that look alike come from different tables or passages of the source.

Experiments:
[1] = test system: sheep cardiac ryanodine receptor (RyR) channel; format: biochemical
How it was run: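 CHAPS-solubilized RyR from sheep ventricular heavy SR (30/40% sucrose interface) was reconstituted into liposomes and fused into phosphatidylethanolamine/n-decane bilayers. Both chambers held 610 mM K+, 20 mM HEPES pH 7.4 and 10 μM contaminant Ca2+, with 100 μM EMD 41000 cis. Single channels only, at 21 ± 2°C. Ryanoid added cytosolically; steady-state runs ≥6 min at +40 mV. Pmod = modified/(modified+unmodified) time; single-site nonlinear regression; mean ± SEM.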

[2] = test system: sheep cardiac ryanodine receptor (RyR) channel; settings: ref Tinker et al., 1996, cited from earlier work
[3] = +40 mV, 500 nM cytosolic, 20 min recording, single exponential fit

## 21-amino-9α-hydroxy-ryanodine
[1]; 50 nM ryanoid, +40 mV, n = 5
  mean P o ± SEM in unmodified periods: 0.62 ± 0.15
[1]; 100 nM ryanoid, +40 mV, n = 5
  mean P o ± SEM in unmodified periods: 0.71 ± 0.16
[1]; 300 nM ryanoid, +40 mV, n = 5
  mean P o ± SEM in unmodified periods: 0.70 ± 0.16
[1]; 500 nM at the luminal face, +60 or −60 mV, n = 6
  modification of channel function, luminal addition: no modification of gating or conductance
[1]; 500 nM cytosolic
  total valency / total voltage dependence (z on + z off): 1.98 and 2
[1]; 500 nM cytosolic, −60 mV
  interaction with the channel at −60 mV: no discernible modified-conductance events
[1]; 500 nM ryanoid, +40 mV, n = 5
  mean P o ± SEM in unmodified periods: 0.56 ± 0.16
[1]; 700 nM cytosolic, +40 mV
  k on, intercept of regression line vs P o: 0.02 ± 0.02 s⁻¹
[1]; 700 nM cytosolic, +40 mV, range P o = 0–1
  k on, slope vs P o: 0.97 ± 0.05 s⁻¹
[1]; 700 nM ryanoid, +40 mV, n = 4
  mean P o ± SEM in unmodified periods: 0.73 ± 0.15
[1]; 900 nM ryanoid, +40 mV, n = 4
  mean P o ± SEM in unmodified periods: 0.73 ± 0.15
[1]; [3]
  mean dwell time in the modified state (τmod): 4.21 s
  mean dwell time in the unmodified state (τunmod): 0.95 s
[1]; +40 mV, 50-900 nM cytosolic, single-site binding scheme, nonlinear regression
  K d from P mod vs concentration: 0.105 µM
[1]; +40 mV, independent of concentration
  apparent rate constant for dissociation, mean value: 0.24 ± 0.01 s⁻¹
[1]; Boltzmann fit of P mod vs holding potential, 500 nM cytosolic
  z, voltage dependence of occurrence of the modified state: 2.16
[1]; P mod vs concentration, +40 mV
  Hill slope: 0.99
[1]; association, +40 mV
  slope of ln(rate constant) vs ln(concentration): 0.975
[1]; cursors at center of noise, 610 mM K+, SEM, n = 14
  modified conductance: 354 ± 6 pS
[1]; holding potential 20 mV, n = 10
  mean fractional conductance ± SEM: 0.438 ± 0.004
[1]; holding potential 40 mV, n = 10
  mean fractional conductance ± SEM: 0.440 ± 0.003
[1]; holding potential 60 mV, n = 10
  mean fractional conductance ± SEM: 0.462 ± 0.003
[1]; holding potential +20 mV, 500 nM ryanoid, n = 7
  mean P o ± SEM in unmodified periods: 0.65 ± 0.09
[1]; holding potential +40 mV, 500 nM ryanoid, n = 7
  mean P o ± SEM in unmodified periods: 0.69 ± 0.09
[1]; holding potential +60 mV, 500 nM ryanoid, n = 7
  mean P o ± SEM in unmodified periods: 0.45 ± 0.06
[1]; holding potential −20 mV, 500 nM ryanoid, n = 6
  mean P o ± SEM in unmodified periods: 0.62 ± 0.15
[1]; holding potential −20 mV, n = 10
  mean fractional conductance ± SEM: 0.437 ± 0.005
[1]; holding potential −40 mV, 500 nM ryanoid, n = 5
  mean P o ± SEM in unmodified periods: 0.73 ± 0.13
[1]; holding potential −40 mV, n = 6
  mean fractional conductance ± SEM: 0.442 ± 0.002
[1]; holding potential −60 mV, 500 nM ryanoid, n = 5
  mean P o ± SEM in unmodified periods: 0.78 ± 0.17
[1]; modified conductance as proportion of unmodified conductance (813 pS)
  fractional conductance: 0.44
[1]; read-out: apparent K d derived from the rate constants, +40 mV
  pKd: 6.95
[1]; slope of ln(K off) vs holding potential, 500 nM cytosolic
  z off: 0.87
[1]; slope of ln(K on) vs holding potential, 500 nM cytosolic
  z on: 1.11

## CC(C)[C@@]1(O)[C@@H](O)[C@@]2(O)[C@@]3(C)C[C@]4(O)O[C@@]5([C@H](O)[C@@H](C)CC[C@]35O)[C@@]2(O)[C@]14C [ryanodol]
[2]; +60 vs −60 mV
  voltage dependence of channel modification: more likely to occur and are longer lasting at a holding potential of +60 than −60 mV
[2]
  amplitude of reduced conductance state, of the normal unmodified conductance: ~70%
